Shown are actives, neighbours in structure and some others; about 2.2% of the full set was active somewhere.
ARFGAP1 inh = inhibitors of rat ARFGAP1 GAP activity, primary screen, biochemical, fluorescence polarization, GDP tracer | Arfgap1-stimulated ARF1 GTP hydrolysis, GDP FP detection | inhibition, % at 16.5 µM | 360,000 compounds, 0.26% hits;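 active = inhibition above a per-plate limit, mean inhibition of low control wells plus 3 SD, cut at about 25% in these data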
Target sequence (Q62848 1-136 limits assumed): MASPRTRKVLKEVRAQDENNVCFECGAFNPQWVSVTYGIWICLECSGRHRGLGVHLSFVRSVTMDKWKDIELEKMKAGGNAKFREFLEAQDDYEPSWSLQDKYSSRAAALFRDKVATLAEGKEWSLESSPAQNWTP
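Material – truncated rat Arfgap1 GAP domain · Buffer or medium – HEPES-based buffer, pH 7.5 · Reagent – human ARF1(Δ1-17)-GTP substrate · Dosing – 16.5 µM single point, 1.26% DMSO · Schedule – GTP hydrolysis reaction 2 h at 25 °C · Technique – GDP detection by fluorescence polarization · Benchmarks – No-Arfgap1 wells (100%) versus DMSO full-reaction wells (0%) · Repeats – single replicate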
NadD inh = inhibitors of S. aureus NadD, primary screen, biochemical, colorimetric, uHTS. purified NadD enzyme, colorimetric absorbance read-out. inhibition, % at 20 µM. 360,000 compounds, 0.78% hits; in the data active = inhibition above about 26%
rCAG RNA binder = binders of r(CAG) RNA repeats, primary screen, biochemical, fluorescence. 370,000 compounds, 1.3% hits. r(CAG) RNA repeat, TO-PRO-1 dye displacement fluorescence. inhibition, % at 3 µM. AID 651821, 2012;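 active = inhibition above the plate cutoff, the mean of all test compounds on that plate plus 3 SD, cut at about 35% in these data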;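 note: higher means more dye released from RNA so lower well fluorescence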
ASAP1 inh = inhibitors of human ASAP1 ArfGAP activity, primary screen, biochemical, fluorescence polarization; Arf-GAP with SH3 domain, ANK repeat and PH domain-containing protein 1 (Homo sapiens), …; ASAP1-stimulated ARF1 GTP hydrolysis, GDP FP detection; inhibition, % at 16.5 µM; 360,000 compounds, 0.19% hits; in the data active = inhibition above about 25%
Target sequence (Q9ULH1 325-724 limits assumed): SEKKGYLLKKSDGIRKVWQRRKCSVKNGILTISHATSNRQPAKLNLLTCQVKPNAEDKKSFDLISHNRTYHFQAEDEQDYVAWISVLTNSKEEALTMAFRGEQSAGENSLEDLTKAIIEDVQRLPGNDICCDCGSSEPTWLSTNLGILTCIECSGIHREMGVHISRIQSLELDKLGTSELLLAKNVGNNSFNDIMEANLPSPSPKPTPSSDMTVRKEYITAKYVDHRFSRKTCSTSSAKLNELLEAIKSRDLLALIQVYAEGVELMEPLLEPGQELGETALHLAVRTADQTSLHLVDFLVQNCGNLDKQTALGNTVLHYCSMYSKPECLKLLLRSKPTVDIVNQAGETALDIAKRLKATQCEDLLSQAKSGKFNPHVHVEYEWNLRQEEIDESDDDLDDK
rCAG binder conf = small molecules binding CAG repeat RNA – biochemical, fluorescence, confirmation. shares compounds with rCAG RNA binder. AID 652065, 2013. r(CAG) RNA repeat, TO-PRO-1 dye displacement fluorescence. 4,300 compounds, 70% hits. inhibition, % at 3 µM;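 active = inhibition above a per-plate cutoff, the mean inhibition of sample wells plus 3 SD, cut at about 35% in these data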;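 note: loss of TO-PRO-1 fluorescence as compound displaces dye from 1x1 AA loop RNA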
DNA CAG counter = displacement of TO-PRO-1 from CAG DNA duplex, counter-screen for rCAG RNA repeat binder project, biochemical, fluorescence, TO-PRO-1 dye, d(CAG) DNA oligo | shares compounds with rCAG RNA binder | d(CAG) DNA oligo TO-PRO-1 dye displacement | inhibition, % at 3 µM | 4,300 compounds, 94% hits | AID 652068, 2013;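 active = inhibition above its plate's cutoff, the mean test-well inhibition plus 3 SD, cut at about 4.8% in these data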;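 note: hits displace the dye from DNA and so lower well fluorescence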
Hits are given with their value; - = inactive; . = not tested or not shown.

SMILES | ARFGAP1 inh | NadD inh | rCAG RNA binder | ASAP1 inh | rCAG binder conf | DNA CAG counter
CC(C)Oc1cccc(-c2n[nH]c(=S)n2N=Cc2cccc([N+](=O)[O-])c2)c1 | . | . | 51 | . | 57 | 17
CCOc1ccc(NC(=S)NNC(=S)Nc2cccc(C(F)(F)F)c2)cc1 | - | - | 38 | - | 55 | 22
CC1(C(=O)NS(=O)(=O)c2cccc(F)c2)CCN1C(=O)Cc1ccccc1 (stereo not drawn) | - | - | - | - | . | .
Cc1ccc(Nc2cc(C)nc(-c3ccccc3O)n2)cc1 | - | - | - | - | . | .
C/C(=N/NC(=O)c1sc(NS(=O)(=O)c2ccccc2)nc1C)c1ccc(F)cc1 | - | - | 84 | - | 49 | 15
COc1ccccc1CNC(=O)Nc1nc(C(N)Cc2ccc(Cl)cc2)cs1 (stereo not drawn) | - | - | - | - | . | .
CC1(C(=O)NS(=O)(=O)c2ccccc2Cl)CCN1C(=O)C1(c2ccccc2)CC1 (stereo not drawn) | - | - | - | - | . | .
COC(=O)C1=C(C)N(Cc2ccccc2C(F)(F)F)C(=NCc2ccc(OC)cc2)NC1CCc1ccccc1 (stereo not drawn) | - | . | - | - | . | .
COC(=O)c1ccccc1S(=O)(=O)NC(=O)[C@H]1O[C@@H](n2ccc(=O)[nH]c2=O)[C@H](O)[C@@H]1O | - | . | - | - | . | .
Cc1sc(NC(=O)CSc2nc(O)cc(=O)[nH]2)nc1-c1ccccc1 | - | - | - | - | . | .
CN(c1ccccc1)S(=O)(=O)c1ccc(Cl)c(C(=O)Nc2nc3ccccc3[nH]2)c1 | - | - | - | - | . | .
CN(Cc1ccccc1)C(=O)OCc1cn(Cc2ccc(F)c(F)c2)nn1 | . | . | - | . | . | .
Cc1noc(NS(=O)(=O)c2ccc(NC(=O)C(F)(F)F)cc2)c1C | - | - | - | - | . | .
CCOC(=O)c1c(NC(=O)CSc2ccccc2C(=O)O)sc(C)c1C | - | - | 39.6 | - | 40.9 | 13.4
Oc1c(/C=C/C=C/C=Nc2ccccc2)sc(=S)n1Cc1ccccc1 | - | 32 | 46 | - | 38 | 20
C=C1c2cccc(O)c2C(O)=C2C(=O)[C@]3(O)C(O)=C(C(N)=O)C(=O)[C@@H](N(C)C)[C@@H]3[C@@H](O)[C@H]12 | - | - | 85 | - | - | 9.8
O=C1/C(=C/c2cccs2)SC(=S)N1NS(=O)(=O)c1ccccc1 | - | - | 54 | - | - | 6.8
O=[N+]([O-])c1ccc(Br)c(CN2CCN(c3ncc(Cc4ccccc4)cn3)CC2)c1 | - | . | - | - | . | .
CCC(=O)NC(NC(=S)Nc1ccc(S(N)(=O)=O)cc1)C(Cl)(Cl)Cl (stereo not drawn) | - | - | 53 | - | - | -
O=S1(=O)c2ccc(N3CC[C@H](O)C3)cc2OCCCN1C1CC1 | . | . | - | . | . | .
Cc1cc(N/N=C/c2ccc(O)c(C)c2O)nc(-c2ccccc2O)n1 | - | - | 62 | - | 53 | 24
O=C(Nc1ccc(S(=O)(=O)N2CCCc3ccccc32)cc1)C1CCCO1 (stereo not drawn) | . | - | . | . | . | .
Cc1[nH]n(-c2ccccc2)c(=O)c1C(c1ccc(O)c([N+](=O)[O-])c1)c1c(C)[nH]n(-c2ccccc2)c1=O | - | - | 46.4 | - | - | 7.8
O=C(C=C(O)c1ccc(Cl)cc1)C(=O)NNC(=O)C(O)(c1ccccc1)c1ccccc1 | - | - | 71 | - | 36 | 12
Cc1cc(C)nc(N/N=C/c2cc3c(cc2[N+](=O)[O-])OCO3)n1 | - | - | - | - | . | .
SMILES | ARFGAP1 inh | NadD inh | rCAG RNA binder | ASAP1 inh | rCAG binder conf | DNA CAG counter
O=C(O)c1ccc(NC(=O)c2cn(-c3ccccc3)nc2-c2cccc(Cl)c2)cc1 | - | - | 36 | - | 55 | 19
Cc1nc2cc(OC3(C)CCN(Cc4ccc(OC(F)(F)F)cc4)C3)ccc2s1 (stereo not drawn) | - | - | - | - | . | .
Cc1noc(NS(=O)(=O)c2ccc(NC(=O)CSc3nc4ccccc4[nH]3)cc2)c1C | - | - | - | - | . | .
Cc1ccc(S(=O)(=O)NN=Cc2c(O)ccc3ccccc23)cc1 | - | - | 41 | - | 46 | 15
CCCCC1Cc2[nH]c(=S)[nH]c(=O)c2C(c2cccc3ccccc23)O1 (stereo not drawn) | - | - | - | - | . | .
O=C(O)[C@H]1CCCN1C(=O)c1ccccc1N1C(=O)[C@@H]2Cc3c([nH]c4ccccc34)C(c3cccc(Cl)c3)N2C1=O (stereo partly drawn) | - | - | 39 | - | 65 | 22
CC(C)c1ccc(/C=N/NC(=O)c2cccc(S(=O)(=O)N3CCOCC3)c2)cc1 | - | - | - | - | . | .
O=C(O)CC1(CC(=O)Nc2cc(C(F)(F)F)cc(C(F)(F)F)c2)CCCCC1 | - | - | 42 | - | - | 4.8
CCc1ccc(-n2c(=S)sc3c(=O)n(-c4ccccc4C)c(SCC(=O)O)nc32)cc1 | - | - | 41 | - | 44 | 13
O=C(O)c1ccc(COc2ccc3ccccc3c2/C=C2/NC(=O)N(Cc3ccc(F)cc3)C2=O)cc1 | - | - | - | - | . | .
COc1ccccc1CNc1nc(C)c(C(C)=O)s1 | - | - | - | - | . | .
Cc1cc(C(C)(C)C)cc(S(=O)(=O)Nc2ccc(O)c(C(=O)O)c2)c1C | - | - | 57 | - | - | 5.3
O=C(c1ccccc1)n1c2ccccc2c(=O)n1-c1ccccc1CCl | . | - | . | . | . | .
Cc1ccccc1CC(=O)Nc1nnc(-c2cccnc2)s1 | . | . | - | . | . | .
COc1cccc(Cn2cc(COC(=O)NCCc3ccccc3)nn2)c1 | . | . | - | . | . | .
COc1cc(/C=C/C(=O)O)cc(S(=O)(=O)Nc2cc(Cl)c(Cl)cc2Cl)c1OC | - | - | 65 | - | 37 | 7.4
CCc1c(O)nc(SCC(=O)Nc2nc3ccccc3s2)n(C2CCCCC2)c1=O | - | - | 39.8 | - | 47.6 | 15.2
COc1ccc(-n2nc(C(=O)NCC(=O)NC(C)C)c3ccccc3c2=O)cc1OC | - | - | - | - | . | .
Oc1ccc(N=Nc2c(O)ccc3ccccc23)cc1 | - | - | 41 | - | - | 17
CN(c1ccccc1)S(=O)(=O)c1ccc(C(=O)Nc2nnc(-c3ccco3)o2)cc1 | - | - | 42 | - | 36 | 13
O=C(CNC(=O)c1ccccc1Br)N/N=C\c1cc([N+](=O)[O-])cc(Br)c1O | - | - | 39 | - | - | 7.9
Cc1noc(NS(=O)(=O)c2ccc(NC(=O)/C=C/c3ccc(Br)cc3)cc2)c1C | - | - | 82 | - | 67 | 33
C=CCOc1ccc(C(c2c(C(=O)O)[nH]c3ccccc23)c2c(C(=O)O)[nH]c3ccccc23)cc1 | - | - | 92 | - | 82 | 51
